Screening data from PubChem BioAssay.
Rows were chosen to be rich in hits. Some 1.2% of all compounds tested hit in one or more screens of this group.
TPT1 inh – blocks Candida albicans tRNA 2'-phosphotransferase. inhibition, % at 5 µM. 300,000 tested, 0.81% active. recombinant caTPT1, FP RNA substrate dephosphorylation;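 active = inhibition above the mean of all tested compounds plus 3 SD, set per screening campaign, cut at about 24% in these data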
HNF4A DNA FP – change in binding of human HNF4 alpha to DNA; activity change, % at 10 µM; P41235; 360,000 tested, 0.3% active; HNF4a-FITC DNA binding, fluorescence polarization, 1 h; in the data active = activity change above about 30%, passing the limit was not always enough
CSN deneddyl inh – inhibitors of human CSN-mediated cullin deneddylation. Purified CSN, SCF-Nedd8-OG deneddylation, fluorescence polarization. 360,000 tested, 0.38% active. Q92905. inhibition, % at 12.5 µM. AID 651999;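 active = pattern-corrected inhibition above about 35%, with an unprinted fluorescence ratio check between 0.5 and 1.5, limit read from the data, passing the limit was not always enough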
Target sequence (Q92905 whole entry, looked up, one chain of several): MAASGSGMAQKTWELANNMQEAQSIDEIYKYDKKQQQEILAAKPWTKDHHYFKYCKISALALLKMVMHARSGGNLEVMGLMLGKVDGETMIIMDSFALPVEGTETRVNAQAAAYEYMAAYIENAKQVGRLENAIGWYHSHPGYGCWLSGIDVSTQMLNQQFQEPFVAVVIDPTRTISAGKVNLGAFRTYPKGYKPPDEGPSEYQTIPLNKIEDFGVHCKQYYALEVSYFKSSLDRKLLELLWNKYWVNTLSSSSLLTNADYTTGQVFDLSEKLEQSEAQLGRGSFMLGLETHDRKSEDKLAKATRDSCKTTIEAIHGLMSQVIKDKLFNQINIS
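assay system = purified human Csn5 enzyme expressed in HEK293T cells | amount = 0.24 nM enzyme | buffer or medium = Tris/NaCl/DTT buffer, pH 7.5 | reagent = 10 nM SCFSkp2-Nedd8OG | compound = one concentration, 12.5 µM, 0.25% DMSO | times = 90 min reaction at room temperature | signal = FP | read-out basis = % inhibition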
Rtt109 HAT inh – C. albicans Rtt109 histone acetyltransferase inhibition; inhibition, % at 34.9 µM; Q5AAJ8; 330,000 tested, 0.16% active; purified Rtt109/Vps75, ThioGlo CoA-SH fluorescence, 4 h;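 active = inhibition of at least 50% in every replicate; inconclusive = best replicate reaches 50% inhibition but some replicates fall short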
caTPT1 confirm – TPT1 (C. albicans) inhibition, confirmation. shares compounds with TPT1 inh. recombinant caTPT1, fluorescence polarization, RNase T1 coupled. inhibition, % at 5 µM. 2,400 tested, 74% active. AID 2149;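 active = inhibition above the primary screen limit, the mean inhibition of all tested compounds plus 3 SD, cut at about 25% in these data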
RNase T1 counter – counter-screen for TPT1 inhibitors: inhibitors of Aspergillus oryzae RNase T1. shares compounds with TPT1 inh. RNase T1 cleavage, fluorescence polarization, 1536-well. inhibition, % at 5 µM. 2,400 tested, 83% active;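 active = inhibition above the solvent-only control well mean plus 3 SD, limit set per screening run, cut at about 23% in these data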;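 also: inhibitors block cleavage so intact labeled substrate keeps polarization high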
Target sequence (P00651 whole entry, looked up): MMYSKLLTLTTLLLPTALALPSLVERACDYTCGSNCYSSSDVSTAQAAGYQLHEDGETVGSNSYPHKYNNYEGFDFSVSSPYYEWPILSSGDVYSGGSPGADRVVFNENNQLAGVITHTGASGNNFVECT
A number is an active result; n = inactive; u = inconclusive; x = no result given.

SMILES	TPT1 inh	HNF4A DNA FP	CSN deneddyl inh	Rtt109 HAT inh	caTPT1 confirm	RNase T1 counter
CC(C)CC1=NN2C(=N)/C(=C\c3coc4ccccc4c3=O)C(=O)N=C2S1	x	n	n	n	x	x
CC(=O)Nc1ccc(S(=O)(=O)Nc2nc3ccccc3nc2Nc2ccc3ccccc3c2)cc1	29	n	45	n	n	24
COc1ccc(C(=O)N/N=c2\oc3ccccc3cc2C(=O)NCc2ccccc2)cc1	33	n	n	n	n	n
CC(C)C[C@H]1CN([C@@H](Cc2ccccc2)CN2CCC[C@H]2CN2C(=O)C(=O)NC[C@@H]2Cc2ccc(O)cc2)C(=O)C(=O)N1CC1CCCCCC1	x	n	n	x	x	x
COc1cc(/C=C/c2nc3ccccc3c(=O)[nH]2)cc(Br)c1O	49.8	n	38.2	n	79.3	78.0
COc1ccc(CN2C(=O)c3ccccc3C(/C=N/OCc3ccc(Cl)cc3)C2=O)cc1 (centres undefined)	42.9	n	n	n	64.7	74.9
Cc1ccc(O)c(C(=O)c2cc(C#N)c3nc4ccccc4n3c2)c1	39	n	n	n	59	72
C=CCN1C(=O)[C@@H]2Cc3c([nH]c4ccccc34)C(c3cc(OC)c(OC)c(OC)c3)N2C1=S (some centres undefined)	56.8	n	n	n	47.4	56.9
CSCCC(NC(=O)c1ccccc1)C(=O)N1CC(C)OC(C)C1 (centres undefined)	x	n	n	n	x	x
O=C(CN1CCN(S(=O)(=O)c2ccc(F)cc2)CC1)Nc1ccc(F)cc1F	n	n	n	n	x	x
Clc1ccc(/C=N/NC2=Nc3cccc4cccc2c34)cc1	n	n	n	n	x	x
CCc1ccc(O)c(N=Cc2cccc(C)c2O)c1	n	n	n	n	x	x
CCCN(c1ccccc1F)S(=O)(=O)c1c[nH]c(C(=O)OC)c1	n	n	n	n	x	x
CCN1CCc2c(sc(NC(=O)CN3C(=O)c4ccccc4C3=O)c2C(N)=O)C1	n	n	n	n	x	x
CCOC(=O)c1nc(Nc2cc(Cl)ccc2OC)c2ccccc2n1	n	n	n	x	x	x
COc1cc(/C=C2\SC(=O)N(CC(=O)Nc3ccccc3F)C2=O)cc(Cl)c1O	67	n	n	n	81	68
CC(=O)Oc1cccc(/C=C2\C=C(c3ccc(C)cc3)OC2=O)c1	n	n	n	n	x	x
Cc1ccc(NC(=O)CN2C(=O)N/C(=C/c3cc(C)n(-c4cccc(C(=O)O)c4)c3C)C2=O)cc1	x	n	n	n	x	x
C#CCNC(=O)c1csc([C@@H]2O[C@H](CO)[C@@H](O)[C@H]2O)n1	x	n	n	x	x	x
Cc1ccc(C(=O)C(C)Oc2ccc3ccc(=O)oc3c2)cc1 (centres undefined)	n	n	n	n	x	x
COC(=O)C1(C)NC(c2ccc(Cl)cc2)C2C(=O)N(c3ccccc3)C(=O)C21 (centres undefined)	82	n	n	n	n	n
CC1(C)CCN2CCC(C)(C)c3c(O)ccc1c32	47.9	n	n	n	36.5	49.8
Cc1cc(C)n2[nH]c(=O)cc2n1	x	n	n	x	x	x
CCN1C(=S)SC(=O)C1=C1C=C(C)N(Cc2ccco2)C(C)=C1	163	n	n	n	126	131
CCCC(=O)N1CCC1(C)C(=O)Nc1ccc(-n2cccc2)cc1 (centres undefined)	x	n	n	x	x	x
SMILES	TPT1 inh	HNF4A DNA FP	CSN deneddyl inh	Rtt109 HAT inh	caTPT1 confirm	RNase T1 counter
Cc1c(NC(=O)Cc2noc3ccccc23)cccc1[N+](=O)[O-]	74	n	n	n	n	n
CNc1ccc(Br)cc(C(=O)/C=C/c2ccc(OC)cc2)c1=O	53	n	n	n	36	46
CC1=NCC(C)c2c1[nH]c1ccccc21 (centres undefined)	56.4	n	n	n	n	27.3
CCN(CC(=O)NCc1ccc(F)cc1)C(=O)CN1CCN(c2cc(Cl)ccc2C)CC1	n	n	n	n	x	x
O=C(O)c1cccc(S(=O)(=O)N2CCN(Cc3ccc4c(c3)OCO4)CC2)c1	n	n	n	n	x	x
COc1ccc(C2C(C#N)=C(N)N(c3sc4c(c3C#N)CCCC4)C3=C2C(=O)CC(C)(C)C3)cc1 (centres undefined)	28.2	n	n	n	n	n
O=C(NCCc1ccccc1)c1ccc(-c2ccc(F)c(F)c2)c2ccoc12	x	n	n	x	x	x
Cc1c(Cc2ccccc2)sc(/N=C/c2c(O)ccc3ccccc23)c1C(N)=O	94.0	38.3	n	n	47.6	57.1
CC1(C)CC(=O)C=C(NNC(=O)c2ccccc2O)C1	39	n	n	n	46	57
CCc1nnc(NS(=O)(=O)c2ccc(Nc3ccc([N+](=O)[O-])c4nonc34)cc2)s1	27	38	n	n	33	49
O=C(Cn1cnc2ccccc21)N/N=C/c1cccc([N+](=O)[O-])c1	36	n	n	n	n	n
CC(=O)c1cccc(NC(=O)c2ccc(-c3c(C)noc3C)c3ccoc23)c1	x	n	n	x	x	x
CCN(CC)CC(=O)Nc1nc(-c2ccc(Cl)cc2)cs1	40.9	n	n	n	n	n
CCn1c(CNC(=O)c2ccccc2OC)nnc1SCC(=O)c1ccc(F)cc1	n	n	n	n	x	x
C=CCN1C(=O)[C@@H]2Cc3c([nH]c4ccccc34)C(c3ccc(O)cc3)N2C1=S (some centres undefined)	78	46	n	n	62	73
CN(C)c1ccc(/C=C(\C#N)c2ccccn2)cc1	86	n	n	n	83	92
COC(=O)[C@H]1C[C@H](OC(=O)Nc2cccs2)[C@@]2(O)CN(S(=O)(=O)c3ccc(C)cc3)CC2[C@H]1C(=O)OC (some centres undefined)	x	n	n	x	x	x
COc1ccc(C(=O)Nc2nc(-c3cccs3)cs2)cc1	n	n	n	n	x	x
Oc1ccc2ccccc2c1C=Nc1ccc(N2CCOCC2)cc1	76	x	x	x	67	86
CCn1c2ccccc2c2cc(N)ccc21	26	n	36	n	28	40
O=C(N/N=C\c1c(O)ccc2ccccc12)c1ccc(Cn2cccn2)o1	39.8	n	n	n	45.0	49.2
CN=c1scc(-c2ccccc2F)n1/N=C/c1ccc[nH]1	50.4	n	n	n	27.4	36.3
CC(=O)Nc1ccc(-c2ccnc3c2CC(C)(C(=O)NCc2ccc(F)c(F)c2)O3)cc1 (centres undefined)	x	n	n	x	x	x
CC(C)(C)c1ccc(C(=O)NCC(=O)NCC(C)(C)N2CCOCC2)cc1	x	n	n	n	x	x
COC(=O)[C@]12CCCCC=C1N(Cc1ccccc1)C(=O)[C@H](CC(=O)N1CCSCC1)C2	x	n	n	x	x	x
CCC(=O)N1CCN(c2ccccc2NC(=S)NC(=O)c2cccc([N+](=O)[O-])c2)CC1	39.1	n	n	x	n	n
O=C(Cc1ccccc1)Nc1ccc(N2CCOCC2)cc1	n	n	n	n	x	x
O=C(CCC(=O)N(CC(=O)NC1CCCC1)c1ccccc1F)Nc1nccs1	n	n	n	n	x	x
